Columns and labels:
[1] = target: T1, Tyrosine-protein kinase Lck (Homo sapiens, UniProt P06239); experiment: Inhibition of human p56 Lck tyrosine kinase
[2] = Inhibition of anti-CD3, anti-CD28 induced PBL T-cell proliferation; type: functional; details: Homo sapiens
[3] = target: Tyrosine-protein kinase Fyn (Homo sapiens, UniProt P06241); experiment: Inhibition of Fyn protein kinase
Method in brief: (§1)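 Continuous coupled assay (pyruvate kinase/lactate dehydrogenase with PEP and NADH), run under the same conditions as the GST-Lck assay. Inhibitor was added in DMSO and the reaction started with ATP. Fluorescence was followed and rates were fitted by nonlinear least squares to derive Ki.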

[4] = target: T1, Tyrosine-protein kinase Lck; experiment: Inhibition of p56 Lck tyrosine kinase
[5] = target: Proto-oncogene tyrosine-protein kinase Src (Homo sapiens, UniProt P12931); experiment: Inhibition of Src protein tyrosine kinase; method in brief: as §1
Chain of Proto-oncogene tyrosine-protein kinase Src (P12931 2-536 limits assumed): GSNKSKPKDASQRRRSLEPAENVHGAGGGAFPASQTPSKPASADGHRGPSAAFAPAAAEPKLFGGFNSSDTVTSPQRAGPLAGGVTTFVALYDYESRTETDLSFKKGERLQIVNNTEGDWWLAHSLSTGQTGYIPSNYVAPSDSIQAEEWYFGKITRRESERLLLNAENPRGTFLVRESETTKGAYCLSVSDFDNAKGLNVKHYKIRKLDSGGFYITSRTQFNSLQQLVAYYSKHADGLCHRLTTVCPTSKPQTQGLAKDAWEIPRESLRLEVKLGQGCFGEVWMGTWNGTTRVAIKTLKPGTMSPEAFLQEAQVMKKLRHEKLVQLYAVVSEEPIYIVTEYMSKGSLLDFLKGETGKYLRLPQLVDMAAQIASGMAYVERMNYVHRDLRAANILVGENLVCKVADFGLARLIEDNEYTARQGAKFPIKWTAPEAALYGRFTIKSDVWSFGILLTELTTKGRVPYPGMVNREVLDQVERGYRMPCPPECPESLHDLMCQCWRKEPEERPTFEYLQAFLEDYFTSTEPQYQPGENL

Chain of Tyrosine-protein kinase Fyn (P06241 whole entry): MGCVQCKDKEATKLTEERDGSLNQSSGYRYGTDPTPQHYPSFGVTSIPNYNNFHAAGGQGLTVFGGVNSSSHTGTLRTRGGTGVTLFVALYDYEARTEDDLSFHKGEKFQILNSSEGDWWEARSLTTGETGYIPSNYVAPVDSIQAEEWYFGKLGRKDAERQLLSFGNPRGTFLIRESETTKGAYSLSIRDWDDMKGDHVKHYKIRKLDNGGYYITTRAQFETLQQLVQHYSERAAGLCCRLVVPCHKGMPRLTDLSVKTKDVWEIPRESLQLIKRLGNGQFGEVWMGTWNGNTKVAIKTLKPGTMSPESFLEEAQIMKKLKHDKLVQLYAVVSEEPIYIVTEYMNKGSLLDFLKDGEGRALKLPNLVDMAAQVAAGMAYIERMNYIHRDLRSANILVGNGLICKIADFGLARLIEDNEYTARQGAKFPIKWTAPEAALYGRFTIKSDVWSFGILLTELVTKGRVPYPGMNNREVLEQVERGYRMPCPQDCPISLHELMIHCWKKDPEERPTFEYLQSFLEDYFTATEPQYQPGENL
T1 sequence (P06239 whole entry): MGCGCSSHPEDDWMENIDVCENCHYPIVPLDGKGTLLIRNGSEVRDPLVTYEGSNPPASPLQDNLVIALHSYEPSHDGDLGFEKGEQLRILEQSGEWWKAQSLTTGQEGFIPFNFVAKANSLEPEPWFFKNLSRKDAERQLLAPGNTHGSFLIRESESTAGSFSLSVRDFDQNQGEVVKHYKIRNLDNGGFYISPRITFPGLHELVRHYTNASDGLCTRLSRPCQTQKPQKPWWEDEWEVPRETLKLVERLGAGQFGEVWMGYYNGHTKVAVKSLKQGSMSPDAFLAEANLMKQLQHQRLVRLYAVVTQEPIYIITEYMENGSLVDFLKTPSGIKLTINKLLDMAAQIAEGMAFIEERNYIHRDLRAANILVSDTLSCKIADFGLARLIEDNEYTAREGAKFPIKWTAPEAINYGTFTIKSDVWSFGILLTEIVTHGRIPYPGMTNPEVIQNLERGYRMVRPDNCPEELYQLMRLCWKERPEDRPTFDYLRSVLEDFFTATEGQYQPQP

IC50 [1] [nM] | SMILES | further results
> 3100 | Cc1cc(C)c(NC(=O)c2ccc3nc(Nc4ncc[nH]4)sc3c2)c(C)c1 | –
5 | CCc1cc(Nc2nc3ccc(C(=O)Nc4c(C)cccc4Cl)cc3s2)ncn1 | –
2 | Cc1cccc(Cl)c1NC(=O)c1ccc2nc(Nc3cccc(N)n3)sc2c1 | –
9 | Cc1cccc(Nc2nc3ccc(C(=O)Nc4c(C)cccc4Cl)cc3s2)n1 | –
1590 | Cc1cccc(Cl)c1NC(=O)c1ccc2nc(Nc3ccn[nH]3)sc2c1 | –
403 | Cc1cc(C)c(NC(=O)c2ccc3nc(Nc4ccncn4)sc3c2)c(C)c1 | –
138 | Cc1cc(C)c(NC(=O)c2ccc3nc(Nc4ccccn4)sc3c2)c(C)c1 | –
180 | Cc1cc(C)c(NC(=O)c2ccc3nc(Nc4cccc(C)n4)sc3c2)c(C)c1 | –
7 | CNCc1cc(Nc2nc3ccc(C(=O)Nc4c(C)cccc4Cl)cc3s2)nc(C)n1 | –
> 3100 | Cc1cc(C)c(NC(=O)c2ccc3nc(NCC4CC4)sc3c2)c(C)c1 | –
1740 | Cc1cc(C)c(NC(=O)c2ccc3nc(Nc4ccccc4)sc3c2)c(C)c1 | –
20 | Cc1cccc(Cl)c1NC(=O)c1ccc2nc(Nc3cc(Cl)ncn3)sc2c1 | –
27 | Cc1cccc(Cl)c1NC(=O)c1ccc2nc(Nc3ccncn3)sc2c1 | –
53 | Cc1cc(C)c(NC(=O)c2ccc3nc(Nc4cc(C)nc(C)n4)sc3c2)c(C)c1 | –
> 3100 | Cc1cc(C)c(NC(=O)c2ccc3nc(Nc4cnc[nH]4)sc3c2)c(C)c1 | –
3 | Cc1cccc(Cl)c1NC(=O)c1ccc2nc(Nc3ccnc(NCCO)n3)sc2c1 | –
1 | Cc1cc(Nc2nc3ccc(C(=O)Nc4c(C)cccc4Cl)cc3s2)nc(NCC2CCCO2)n1 (stereo not given) | IC50 [2]: 262 nM; Ki [3]: 1.1 nM; Ki [4]: 0.54 nM; Ki [5]: 3.2 nM
> 3100 | Cc1cccc(Cl)c1NC(=O)c1ccc2nc(Nc3ncc[nH]3)sc2c1 | –
– | Cc1cccc(Cl)c1NC(=O)c1ccc2nc(NC(=O)NC(C)(C)C)sc2c1 | IC50 [2]: 1100 nM; Ki [3]: 100 nM; Ki [4]: 5.5 nM; Ki [5]: 333 nM
20 | Cc1cc(Nc2nc3ccc(C(=O)Nc4c(C)cccc4Cl)cc3s2)nc(C)n1 | –
17 | Cc1cnc(Nc2nc3ccc(C(=O)Nc4c(C)cc(C)cc4C)cc3s2)c(C)c1 | –
84 | Cc1cccc(Cl)c1NC(=O)c1ccc2nc(Nc3ccccn3)sc2c1 | –
5 | CCc1ccnc(Nc2nc3ccc(C(=O)Nc4c(C)cccc4Cl)cc3s2)c1 | –
20 | CNc1nccc(Nc2nc3ccc(C(=O)Nc4c(C)cccc4Cl)cc3s2)n1 | –
8 | Cc1cc(C)nc(Nc2nc3ccc(C(=O)Nc4c(C)cccc4Cl)cc3s2)c1 | –
32 | Cc1ccnc(Nc2nc3ccc(C(=O)Nc4c(C)cc(C)cc4C)cc3s2)c1 | –

IC50 [1] [nM] | SMILES | further results
35 | Cc1ccc(Nc2nc3ccc(C(=O)Nc4c(C)cccc4Cl)cc3s2)nc1 | –
2 | CC(=O)NCCNc1cccc(Nc2nc3ccc(C(=O)Nc4c(C)cccc4Cl)cc3s2)n1 | –
1890 | Cc1cc(C)c(NC(=O)c2ccc3nc(Nc4nccnn4)sc3c2)c(C)c1 | –
13 | COc1cc(Nc2nc3ccc(C(=O)Nc4c(C)cccc4Cl)cc3s2)ncn1 | –
31 | Cc1cccc(Cl)c1NC(=O)c1ccc2nc(Nc3ccnc(Cl)n3)sc2c1 | –
77 | CCc1cc(Nc2nc3ccc(C(=O)Nc4c(C)cc(C)cc4C)cc3s2)ncn1 | –
20 | Cc1ccnc(Nc2nc3ccc(C(=O)Nc4c(C)cccc4Cl)cc3s2)c1 | –
6 | Cc1cc(Nc2nc3ccc(C(=O)Nc4c(C)cccc4Cl)cc3s2)nc(NCC(C)(C)O)n1 | –
72 | Cc1ccc(Nc2nc3ccc(C(=O)Nc4c(C)cc(C)cc4C)cc3s2)nc1 | –
> 3100 | Cc1cc(C)c(NC(=O)c2ccc3nc(Nc4ncccc4C)sc3c2)c(C)c1 | –
> 3100 | Cc1cc(C)c(NC(=O)c2ccc3nc(Nc4nc[nH]n4)sc3c2)c(C)c1 | –
10 | Cc1cccc(Cl)c1NC(=O)c1ccc2nc(Nc3cccc(CN(C)C)n3)sc2c1 | –
6 | Cc1cccc(Cl)c1NC(=O)c1ccc2nc(Nc3cccc(NCC(C)(C)N)n3)sc2c1 | –
> 3100 | Cc1cc(C)c(NC(=O)c2ccc3nc(Nc4ccncc4)sc3c2)c(C)c1 | –
327 | Cc1cccc(Cl)c1NC(=O)c1ccc2nc(Nc3ccccc3)sc2c1 | –
> 3100 | Cc1cc(C)c(NC(=O)c2ccc3nc(Nc4cccnc4)sc3c2)c(C)c1 | –
9 | Cc1cccc(Cl)c1NC(=O)c1ccc2nc(Nc3cc(CN(C)C)ccn3)sc2c1 | –
403 | Cc1cccc(Cl)c1NC(=O)c1ccc2nc(Nc3cc(N)ccn3)sc2c1 | –
> 3100 | Cc1cc(C)c(NC(=O)c2ccc3nc(Nc4nccs4)sc3c2)c(C)c1 | –
21 | Cc1cc(Nc2nc3ccc(C(=O)Nc4c(C)cccc4Cl)cc3s2)ncn1 | –
6 | CC(=O)NCCNc1cc(Nc2nc3ccc(C(=O)Nc4c(C)cccc4Cl)cc3s2)ncn1 | –
8 | Cc1cccc(Cl)c1NC(=O)c1ccc2nc(Nc3cc(NCCO)ncn3)sc2c1 | –
8 | Cc1cccc(Cl)c1NC(=O)c1ccc2nc(Nc3cc(N)ncn3)sc2c1 | –
235 | Cc1cc(C)c(NC(=O)c2ccc3nc(Nc4cnccn4)sc3c2)c(C)c1 | –
2 | CNc1cc(Nc2nc3ccc(C(=O)Nc4c(C)cccc4Cl)cc3s2)ncn1 | IC50 [2]: 690 nM; Ki [3]: 8.8 nM; Ki [4]: 6.6 nM; Ki [5]: 17 nM

SMILES | IC50 [1] [nM] | further results
Cc1cccc(Cl)c1NC(=O)c1ccc2nc(Nc3cccc(NCCO)n3)sc2c1 | 0.5 | IC50 [2]: 475 nM; Ki [3]: 2.4 nM; Ki [4]: 0.9 nM; Ki [5]: 13 nM
Cc1cccc(Cl)c1NC(=O)c1ccc2nc(Nc3cnccn3)sc2c1 | 15 | –
Cc1cccc(Cl)c1NC(=O)c1ccc2nc(NN3C=CC=CN3)sc2c1 | 41 | –
Cc1cccc(Cl)c1NC(=O)c1ccc2nc(Nc3cc(CN4CCOCC4)ccn3)sc2c1 | 1 | –
Cc1cc(Nc2nc3ccc(C(=O)Nc4c(C)cccc4Cl)cc3s2)nc(CN2CCOCC2)n1 | 10 | –
Cc1nc(CN2CCOCC2)cc(Nc2nc3ccc(C(=O)Nc4c(C)cccc4Cl)cc3s2)n1 | 6 | –
Cc1cccc(Cl)c1NC(=O)c1ccc2nc(Nc3cccc(CN4CCOCC4)n3)sc2c1 | 13 | –
CNN1CCN(Cc2ccnc(Nc3nc4ccc(C(=O)Nc5c(C)cccc5Cl)cc4s3)c2)CC1 | 1 | –
Cc1cc(C)c(NC(=O)c2ccc3nc(Nc4ncccn4)sc3c2)c(C)c1 | > 3100 | –
Cc1cc(Nc2nc3ccc(C(=O)Nc4c(C)cccc4Cl)cc3s2)nc(NCCO)n1 | 2 | IC50 [2]: 329 nM; Ki [3]: 4 nM; IC50 [4]: 1.1 nM; Ki [5]: 10 nM

Reference: ChEMBL document CHEMBL1146618, “Discovery of 2-amino-heteroaryl-benzothiazole-6-anilides as potent p56(lck) inhibitors” (Bioorg Med Chem Lett, 2003)
